Structures are written as SMILES. Some results are limits rather than exact numbers.

The target of test [1] is Nitric oxide synthase 1 (Rattus norvegicus) (UniProt P29476). In words: In vitro percent inhibition of rat cerebellar neuronal nitric oxide synthase at a concentration of 100 uM. The method, boiled down: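 Rat cerebellar homogenate nNOS, assayed as L-[3H]arginine to L-[3H]citrulline conversion (1 mM CaCl2, 200 μM β-NADPH, 0.88 μM L-arginine, 0.12 µM L-[3H]arginine, 15 min, 37 °C). Compound at 100 µM in ethanol or DMSO vehicle. Result given as % inhibition.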

Test [2] concerns the target T1, Nitric oxide synthase 1 (Rattus norvegicus, UniProt P29476). In words: In vitro inhibitory concentration against rat cerebellar neuronal nitric oxide synthase.
The target of test [3] is T1, Nitric oxide synthase 1. Kind of test: In vitro inhibitory concentration against rat cerebellar neuronal nitric oxide synthase; no effect. The procedure, abridged:
(§1)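 Rat cerebellum homogenate nNOS. L-[3H]arginine to L-[3H]citrulline conversion with 1 mM CaCl2, 200 μM β-NADPH, 0.88 μM L-arginine and 0.12 µM L-[3H]arginine, 15 min at 37 °C. Vehicle ethanol or DMSO 0.4–0.8%. IC50 from inhibition curves at 0.1, 1, 10 and 100 µM. Mean ± SEM, 1–6 experiments.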

The test system of test [4] is Mus musculus. Kind of test: Antinociceptive activity in Writhing test in mice(ip) at a dose of 15 mg/kg (p<0.001). On the technique in general: In writhing tests, fewer writhes than in controls are read as antinociception.
Test [5] deals with Nitric oxide synthase 1 (Rattus norvegicus) (UniProt P29476). Kind of test: Ex vivo inhibition of rat cerebellar neuronal nitric oxide synthase after intraperitoneal administration in rats. The note with it: concentration not given here. It is filed as functional, organism-based. The method, boiled down: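 Rats, n=6, received 50 mg/kg ip in arachis oil. Cerebellum removed 30 min later. nNOS activity measured ex vivo as L-[3H]arginine to L-[3H]citrulline conversion. Expressed as % inhibition.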

Test [6] deals with Mus musculus. Kind of test: Antinociceptive activity in Writhing test in mice(ip) at a dose of 50 mg/kg (p<0.001). The format is functional.
The target of test [7] is T1, Nitric oxide synthase 1. In words: In vitro inhibitory concentration against rat cerebellar neuronal nitric oxide synthase; No effect. The method, boiled down: as §1
Test [8] concerns Mus musculus. In words: Antinociceptive activity in Writhing test in mice(ip) at a dose of 25 mg/kg (p<0.05). It is filed as functional.
Test [9] concerns Mus musculus. Kind of test: Antinociceptive activity in Writhing test in mice(ip) at a dose of 10 mg/kg (p<0.05). The format is functional.
Test [10] has as its system Mus musculus. Kind of test: Effect of l-Arginine on Antinociceptive activity in mice(ip) at a dose of 50 mg/kg (p<0.05). It is filed as functional.

Sequence of Nitric oxide synthase 1 (Rattus norvegicus) (P29476 whole entry): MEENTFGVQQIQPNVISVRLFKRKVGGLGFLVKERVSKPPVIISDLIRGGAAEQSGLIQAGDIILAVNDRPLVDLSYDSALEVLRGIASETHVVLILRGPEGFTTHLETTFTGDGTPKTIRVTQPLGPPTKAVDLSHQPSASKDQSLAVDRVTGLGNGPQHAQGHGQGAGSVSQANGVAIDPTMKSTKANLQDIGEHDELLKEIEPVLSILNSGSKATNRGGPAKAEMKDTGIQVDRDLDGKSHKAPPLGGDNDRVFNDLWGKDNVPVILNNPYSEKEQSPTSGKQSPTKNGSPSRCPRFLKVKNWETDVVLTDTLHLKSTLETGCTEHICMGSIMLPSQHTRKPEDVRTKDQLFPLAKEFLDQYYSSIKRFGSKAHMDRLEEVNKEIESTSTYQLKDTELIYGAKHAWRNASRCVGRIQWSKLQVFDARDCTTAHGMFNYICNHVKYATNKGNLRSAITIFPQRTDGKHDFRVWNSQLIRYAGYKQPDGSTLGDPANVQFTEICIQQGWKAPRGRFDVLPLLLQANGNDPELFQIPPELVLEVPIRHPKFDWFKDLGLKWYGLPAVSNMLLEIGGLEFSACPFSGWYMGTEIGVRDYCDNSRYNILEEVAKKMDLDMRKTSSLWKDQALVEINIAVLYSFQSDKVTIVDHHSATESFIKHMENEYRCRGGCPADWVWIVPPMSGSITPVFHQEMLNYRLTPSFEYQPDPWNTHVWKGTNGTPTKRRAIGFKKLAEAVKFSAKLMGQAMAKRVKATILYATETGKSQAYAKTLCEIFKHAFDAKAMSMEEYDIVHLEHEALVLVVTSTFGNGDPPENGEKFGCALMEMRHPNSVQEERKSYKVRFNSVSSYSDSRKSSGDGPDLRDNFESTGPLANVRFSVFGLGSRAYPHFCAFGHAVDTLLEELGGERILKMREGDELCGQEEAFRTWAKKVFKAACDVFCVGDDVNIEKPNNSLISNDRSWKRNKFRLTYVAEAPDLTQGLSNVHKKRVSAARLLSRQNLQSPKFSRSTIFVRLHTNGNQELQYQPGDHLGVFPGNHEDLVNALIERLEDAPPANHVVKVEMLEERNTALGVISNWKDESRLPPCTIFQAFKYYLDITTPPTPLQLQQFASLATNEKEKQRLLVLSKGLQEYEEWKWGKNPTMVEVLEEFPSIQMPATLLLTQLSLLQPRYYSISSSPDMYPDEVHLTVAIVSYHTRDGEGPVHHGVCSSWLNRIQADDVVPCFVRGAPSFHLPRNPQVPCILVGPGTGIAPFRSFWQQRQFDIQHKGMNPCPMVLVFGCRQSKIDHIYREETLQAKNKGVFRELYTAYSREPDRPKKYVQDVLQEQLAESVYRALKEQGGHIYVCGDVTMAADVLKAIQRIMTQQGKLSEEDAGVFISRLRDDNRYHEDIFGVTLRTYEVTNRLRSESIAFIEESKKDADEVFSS
T1 sequence (P29476 whole entry): as above

A word on the inhibition: it is the drop in the measured response relative to a control, in per cent. Lower therefore signals little suppression. In general, IC50 refers to the midpoint of a concentration-inhibition curve. A higher IC50 goes with lower potency. As for `COc1ccc2[nH]ncc2c1`, in test [1], the inhibition came out at 25%. This compound had a concentration for half-maximal inhibition (IC50) in test [2] greater than 100 µM.

On to `c1ccc(COc2cccc3c[nH]nc23)cc1`, for which the inhibition in test [1] was 0%. For the same compound, in test [3], the IC50 result was “Not Active”. The like results for `COc1cccc2c(I)[nH]nc12` were, in that order, 0% and “Not Active”. Compound `CC(=O)Oc1ccccc1C(=O)O` [ASPIRIN] returned a No. of writhes in test [4] of 3.5. The compound `Brc1ccc2[nH]ncc2c1` showed an IC50 in test [2] of 75 µM. Compound `Clc1ccc2cn[nH]c2c1` had an IC50 in test [2] of 28 µM. In the case of `CCOc1cccc2c[nH]nc12`, the inhibition in [1] was 50%. Also, the midpoint of inhibition in test [2], the IC50, lay at 100 µM. Consider `COc1cccc2[nH]ncc12`, for which, in test [1], the inhibition was 30%. Also, the half-inhibitory concentration (IC50) in [2] was greater than 100 µM. Consider `FC(F)(F)c1ccccc1-n1ccnc1`, for which inhibition in [2] was half-maximal at 30 µM (IC50). This compound had an inhibition in test [5] of 45%. The compound `O=[N+]([O-])c1cccc2cn[nH]c12` [7-NITROINDAZOLE] yielded a No. of writhes in [6] of 6.2. The same compound gave an inhibition in [5] of 92%. Compound `COc1ccc2c[nH]nc2c1` displayed an inhibition in test [1] of 0%. Further, the 50% inhibitory concentration (IC50) result in test [7] is recorded as “Not Active”. In test [2], `Fc1ccc2[nH]ncc2c1` showed an IC50 greater than 100 µM. For `Oc1cccc2cn[nH]c12`, the inhibition in test [1] came out at 7%. Besides, the IC50 in test [2] was greater than 100 µM. In turn, `COc1cccc2c[nH]nc12` came in with an inhibition in [1] of 80%. The No. of writhes is 12.2 in test [8], 15.4 in test [9], 4.7 in test [6] and 10.6 in test [10]. This compound also registered a half-maximal inhibitory concentration (IC50) in [2] of 6.3 µM. With `Cc1ccc2cn[nH]c2c1`, in [2], the 50% inhibitory concentration (IC50) was greater than 100 µM.

(Values after ChEMBL document CHEMBL1134250, “Inhibition of neuronal nitric oxide synthase by 7-methoxyindazole and related substituted indazoles” (Bioorg Med Chem Lett, 2001).)
